# Results from ChEMBL document CHEMBL2401723, “Optimization of the electrophile of chloronitrobenzamide leads active against Trypanosoma brucei” (Bioorg Med Chem Lett, 2013).
# Legend:
# [1] = Permeability of the compound by PAMPA; type: ADME; settings: for Papp: read-out: permeability
# How it was run: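 Passive permeability by parallel artificial membrane assay (pION implementation), measured against PBS pH 7.4 sink buffer.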
# [2] = Kinetic solubility in PBS buffer at pH 7.4 after 18 hrs by UV-spectroscopic analysis; type: physicochemical; settings: for solubility kinetic at 18 h: PBS buffer, pH 7.4, read-out: Kinetic_solubility
# BJ = assay: Cytotoxicity against human BJ cells assessed as growth inhibition after 72 hrs by Cell-Titer Glo assay; type: cell-based
# How it was run: (§1)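 Human cell lines (Raji Burkitt's lymphoma, BJ immortalized foreskin fibroblast, HEK293 embryonic kidney, HepG2) exposed 72 h to a 10-point threefold dilution series by pin transfer, lowest final 0.5 nM, final DMSO 0.2%; proliferation run in triplicate, EC50 derived.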
# Raji = assay: Cytotoxicity against human Raji cells assessed as growth inhibition after 72 hrs by Cell-Titer Glo assay; type: cell-based; how it was run: as §1
# HepG2 = assay: Cytotoxicity against human HepG2 cells assessed as growth inhibition after 72 hrs by Cell-Titer Glo assay; type: cell-based; settings: HepG2, 72 h; how it was run: as §1
# HEK293 = assay: Cytotoxicity against HEK293 cells assessed as growth inhibition after 72 hrs by Cell-Titer Glo assay; type: cell-based; settings: Homo sapiens, HEK293, 72 h; how it was run: as §1
# [3] = test system: Trypanosoma brucei brucei; assay: Antitrypanosomal activity against Trypanosoma brucei brucei assessed as parasite growth inhibition after 48 hrs by Cell-Titer Glo assay; type: functional, organism-based
# [4] = test system: Trypanosoma brucei gambiense; assay: Antitrypanosomal activity against Trypanosoma brucei gambiense STIB930 assessed as parasite growth inhibition after 48 hrs by Cell-Titer Glo assay; type: functional, organism-based; settings: STIB930, 48 h
# How it was run: (§2)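 Parasites exposed to a 10-point threefold dilution series added by pin transfer, lowest final concentration 0.5 nM, final DMSO 0.2%; EC50 from the series, mean of two experiments.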
# [5] = test system: Trypanosoma brucei rhodesiense; assay: Antitrypanosomal activity against wild type Trypanosoma brucei rhodesiense STIB900 assessed as parasite growth inhibition after 48 hrs by Cell-Titer Glo assay; type: functional, organism-based; settings: STIB900, 48 h; how it was run: as §2
# [6] = Half life in human liver microsomes; type: ADME, Microsome
# [7] = Half life in mouse liver microsomes; type: ADME, Microsome
smiles,measurement,setting,value
O=C(O)/C=C/C(=O)Nc1cccc(-c2nc3ccccc3s2)c1,Papp,[1],4 ×10⁻⁶ cm/s
same,solubility kinetic at 18 h,[2],56 µM
same,EC50,BJ,> 25 µM
same,EC50,Raji,> 25 µM
same,EC50,HepG2,> 25 µM
same,EC50,HEK293,> 25 µM
same,EC50,[3],> 33 µM
O=C(Nc1cccc(-c2nc3ccccc3s2)c1)c1cnccc1Cl,EC50,[4],0.061 µM
same,Papp,[1],732 ×10⁻⁶ cm/s
same,EC50,[5],0.062 µM
same,solubility kinetic at 18 h,[2],0.32 µM
same,EC50,BJ,> 25 µM
same,EC50,Raji,12 µM
same,EC50,HepG2,> 25 µM
same,EC50,HEK293,> 25 µM
same,EC50,[3],0.3 µM
CN(C)CCC(=O)Nc1cccc(-c2nc3ccccc3s2)c1,permeability,[1],2080 ×10⁻⁶ cm/s
same,solubility kinetic at 18 h,[2],56 µM
same,EC50,BJ,> 25 µM
same,EC50,Raji,> 25 µM
same,EC50,HepG2,21 µM
same,EC50,HEK293,> 25 µM
same,EC50,[3],> 33 µM
CC(Cl)C(=O)Nc1cccc(-c2nc3ccccc3s2)c1 (centres undefined),Papp,[1],769 ×10⁻⁶ cm/s
same,solubility kinetic at 18 h,[2],0.83 µM
same,EC50,BJ,> 25 µM
same,EC50,Raji,> 25 µM
same,EC50,HepG2,> 25 µM
same,EC50,HEK293,> 25 µM
same,EC50,[3],1.2 µM
CC(C)(CCl)C(=O)Nc1cccc(-c2nc3ccccc3s2)c1,Papp,[1],891 ×10⁻⁶ cm/s
same,Kinetic_solubility,"[2]; buffer, pH 7.4, 18 h, BLD = below limit of detection",BLD
same,EC50,BJ,> 25 µM
same,EC50,Raji,> 25 µM
same,EC50,HepG2,> 25 µM
same,EC50,HEK293,> 25 µM
same,EC50,[3],> 33 µM
Cc1ccc(-c2nc3ccccc3s2)cc1NC(=O)c1cnccc1Cl,half-life,[6],3.7 h
same,half-life,[7],0.58 h
same,EC50,[4],0.058 µM
same,Papp,[1],791 ×10⁻⁶ cm/s
same,EC50,[5],0.055 µM
same,solubility kinetic at 18 h,[2],0.14 µM
same,EC50,BJ,> 25 µM
same,EC50,Raji,> 25 µM
same,EC50,HepG2,> 25 µM
same,EC50,HEK293,> 25 µM
same,EC50,[3],0.058 µM
O=C(Nc1ccc(F)c(-c2nc3ccccc3o2)c1)c1cnccc1Cl,EC50,[4],0.12 µM
same,Papp,[1],305 ×10⁻⁶ cm/s
same,EC50,[5],0.05 µM
same,solubility kinetic at 18 h,[2],0.67 µM
same,EC50,BJ,> 25 µM
same,EC50,Raji,> 25 µM
same,EC50,HepG2,> 25 µM
same,EC50,HEK293,> 25 µM
same,EC50,[3],0.12 µM
C=C(C)C(=O)Nc1cccc(-c2nc3ccccc3s2)c1,Papp,[1],987 ×10⁻⁶ cm/s
same,solubility kinetic at 18 h,[2],0.42 µM
same,EC50,BJ,> 25 µM
same,EC50,Raji,> 25 µM
same,EC50,HepG2,> 25 µM
same,EC50,HEK293,> 25 µM
same,EC50,[3],> 33 µM
O=C(Nc1cccc(-c2nc3ccccc3s2)c1)c1ccncc1Cl,Papp,[1],563 ×10⁻⁶ cm/s
same,solubility kinetic at 18 h,[2],0.32 µM
same,EC50,BJ,> 25 µM
same,EC50,Raji,> 25 µM
same,EC50,HepG2,> 25 µM
same,EC50,HEK293,> 25 µM
same,EC50,[3],24 µM
COc1ccc(-c2nc3ccccc3s2)cc1NC(=O)c1cnccc1Cl,Papp,[1],121 ×10⁻⁶ cm/s
same,solubility kinetic at 18 h,[2],0.34 µM
same,EC50,BJ,> 25 µM
same,EC50,Raji,13 µM
same,EC50,HepG2,> 25 µM
same,EC50,HEK293,> 25 µM
same,EC50,[3],0.12 µM
O=C(Nc1cc(-c2nc3ccccc3s2)ccc1F)c1cnccc1Cl,Papp,[1],306 ×10⁻⁶ cm/s
same,solubility kinetic at 18 h,[2],0.18 µM
same,EC50,BJ,> 25 µM
same,EC50,Raji,> 25 µM
same,EC50,HepG2,> 25 µM
same,EC50,HEK293,> 25 µM
same,EC50,[3],0.18 µM
O=C(Nc1cccc(-c2nc3ccccc3s2)c1)c1cc([N+](=O)[O-])cnc1Cl,Papp,[1],42 ×10⁻⁶ cm/s
same,solubility kinetic at 18 h,[2],0.45 µM
same,EC50,BJ,> 25 µM
same,EC50,Raji,8.4 µM
same,EC50,HepG2,> 25 µM
same,EC50,HEK293,> 25 µM
same,EC50,[3],13 µM
O=C(CCl)Nc1cccc(-c2nc3ccccc3s2)c1,Papp,[1],660 ×10⁻⁶ cm/s
same,solubility kinetic at 18 h,[2],1 µM
same,EC50,BJ,8.5 µM
same,EC50,Raji,1.7 µM
same,EC50,HepG2,16 µM
same,EC50,HEK293,10 µM
same,EC50,[3],0.12 µM
